Test [1] relates to Translocator protein (Homo sapiens), P30536 [UNDEFINED MUTATION]. Description: Binding affinity to human TSPO A147T mutant expressed in HEK293 cells assessed as inhibition of cell proliferation at 100 uM incubated for 48 hrs by Brdu incorporation-based ELISA relative to control. An outline of the steps: (§1)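 Stably transfected WT or A147T TSPO HEK293 cells, 8.75 x 10^3/well on poly-L-lysine-coated plates for 24 h, then 100 µM ligand for 48 h. BrdU added 4 h at 37 °C, BrdU incorporation ELISA stopped with 1 M sulfuric acid, absorbance 450 nm; normalised to vehicle-treated controls; n ≥ 3; two-way ANOVA with Dunnett's test.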
Sequence of Translocator protein (Homo sapiens), P30536 [UNDEFINED MUTATION] (P30536 whole entry, looked up, stated change not applied): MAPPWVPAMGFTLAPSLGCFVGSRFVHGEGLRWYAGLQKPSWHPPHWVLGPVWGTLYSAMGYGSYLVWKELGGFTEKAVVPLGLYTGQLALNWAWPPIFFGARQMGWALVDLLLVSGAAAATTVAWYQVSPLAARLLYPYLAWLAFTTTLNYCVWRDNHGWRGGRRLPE
In general terms: An ELISA detects its analyte on a solid surface through an enzyme-linked reagent.

In test [2] the target is T1, Translocator protein (Homo sapiens, UniProt P30536). Description: Binding affinity to wild-type human TSPO expressed in HEK293 cells assessed as inhibition of cell proliferation at 100 uM incubated for 48 hrs by Brdu incorporation-based ELISA relative to control. Summed up: as §1
T1 sequence (P30536 whole entry): as the sequence (P30536 whole entry, looked up, stated change not applied) above
Test [3] addresses T1, Translocator protein. Description: Binding affinity to wild-type human TSPO expressed in HEK293 cells assessed as inhibition of cell viability at 100 uM incubated for 48 hrs by CellTiter Blue assay relative to control. The test is classed as cell-based. An outline of the steps:
(§2)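 Stably transfected WT or A147T TSPO HEK293 cells, 8.75 x 10^3/well on poly-L-lysine (100 µg/mL) plates for 24 h, then 100 µM ligand for 48 h. CellTiter Blue (resazurin) added for 4 h at 37 °C; fluorescence 530 ex/590 em; normalised to vehicle-treated cells; three independent experiments; two-way ANOVA with Dunnett's test.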
A general note: The colour change of resazurin is a common sign of viable cells or microbes.

Test [4] relates to Translocator protein (Homo sapiens), P30536 [UNDEFINED MUTATION]. Put plainly: Binding affinity to human TSPO A147T mutant expressed in HEK293 cells assessed as inhibition of cell viability at 100 uM incubated for 48 hrs by CellTiter Blue assay relative to control. It is filed as cell-based. An outline of the steps:
as §2

Test [5] addresses T1, Translocator protein. Put plainly: Displacement of [3H]PK11195 from wild-type human TSPO expressed in HEK293 cell membranes after 90 mins by scintillation counting method. For orientation: Displacement assays read how much labelled ligand stays bound in the presence of the test substance.
For test [6], the species on record is Homo sapiens. Put plainly: Selectivity ratio of ki for human TSPO A147T mutant expressed in HEK293 cell membranes to ki for human TSPO expressed in HEK293 cell membranes. It is filed as cell-based. Summed up:
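Membranes from stably transfected HEK293 cells (PBS/0.04% EDTA detachment, homogenised in Tris-HCl, washed by 48000 g spins), 20 µg protein/well for WT or 10 µg/well for A147T, incubated with 10 nM [3H]PK 11195 and competitor at log-spaced 3.1 nM–10 µM, 90 min, 4 °C.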

For test [7], the target named is T1, Translocator protein. Put plainly: Positive allosteric modulation of wild-type human TSPO expressed in HEK293 cells assessed as potentiation of PK11195-induced reduction in cell proliferation at 100 uM after 48 hrs by Brdu incorporation-based ELISA. Summed up:
(§3)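 WT or A147T TSPO HEK293 cells (8.75 x 10^3/well, poly-L-lysine plates, 24 h) co-treated with 100 µM PK 11195 plus 100 µM ligand for 48 h; proliferation by BrdU ELISA (4 h BrdU labelling, 450 nm read); compared with PK 11195 alone; n ≥ 3; two-way ANOVA with Dunnett's test.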

Test [8] has as its system Translocator protein (Homo sapiens), P30536 [UNDEFINED MUTATION]. Put plainly: Positive allosteric modulation of human TSPO A147T mutant expressed in HEK293 cells assessed as potentiation of PK11195-induced reduction in cell proliferation at 100 uM after 48 hrs by Brdu incorporation-based ELISA. Summed up: as §3
Test [9] addresses Translocator protein (Rattus norvegicus) (UniProt P16257). Put plainly: Binding affinity to TSPO in rat C6 glioma cells assessed as steroidogenic activity by measuring increase in pregnenolone level after 2 hrs by ELISA. The test is classed as cell-based. Summed up: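 C6 glioma cells plated at 1 x 10^5/well, after 24 h washed twice with ELISA buffer (HEPES-NaOH pH 7.4, 0.1% BSA, glucose, salts), then ligand 100 µM for 2 h in buffer containing trilostane 25 µM and SU10603 10 µM; vehicle 0.1% DMSO. Buffer collected, spun 1500 g, pregnenolone quantified by ELISA; n ≥ 3; one-way ANOVA with Dunnett's test.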

Test [10] addresses T1, Translocator protein. Description: Displacement of [3H]PK11195 from human TSPO A147T mutant expressed in HEK293 cells after 90 mins by scintillation counting method. It is filed as cell-based.
The target in test [11] is T1, Translocator protein. Put plainly: Displacement of [3H]PK11195 from wild-type human TSPO expressed in HEK293 cells after 90 mins by scintillation counting method. The test is classed as cell-based.
For test [12], the species on record is Homo sapiens. Put plainly: Selectivity ratio of ki for human TSPO A147T mutant expressed in HEK293 cells to ki for human TSPO expressed in HEK293 cells. It is filed as cell-based.
For test [13], the target named is T1, Translocator protein. Description: Potency index, ratio of PK11195 Ki to compound Ki for wild-type human TSPO expressed in HEK293 cell membranes. It is filed as cell-based.
In test [14] the test system is Translocator protein (Homo sapiens), P30536 [UNDEFINED MUTATION]. Put plainly: Potency index, ratio of PK11195 Ki to compound Ki for human TSPO A147T mutant expressed in HEK293 cell membranes. The test is classed as cell-based.

Calls of active or inactive are those of the source. The rule behind the calls is not given here. Bounds are passed on as bounds.

The values that follow come from ChEMBL document CHEMBL4334481, “First Nondiscriminating Translocator Protein Ligands Produced from a Carbazole Scaffold” (J Med Chem, 2019).

Broadly, the inhibition is the drop in the measured response relative to a control, in per cent. As a reminder, the Ki is a measure of affinity in units of concentration, obtained from inhibition or displacement. Read a high Ki as weaker binding.

Sequence of Translocator protein (Rattus norvegicus) (P16257 whole entry, looked up): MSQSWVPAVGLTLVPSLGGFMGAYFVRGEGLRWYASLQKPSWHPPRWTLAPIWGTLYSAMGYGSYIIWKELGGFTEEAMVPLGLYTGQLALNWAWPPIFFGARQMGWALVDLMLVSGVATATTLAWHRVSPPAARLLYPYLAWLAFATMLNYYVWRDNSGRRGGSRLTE

Take `CCN(Cc1ccccc1)C(=O)Cn1c2ccccc2c2ccccc21`: the inhibition entry in test [1], in test [2], in test [3] and in test [4] was “inactive” each time. In addition, the Ki in test [5] was found to be 70 nM. The Ratio Ki in test [6] was 4.5.
Take `COc1cccc(CN(C)C(=O)Cn2c3ccccc3c3cc(-c4cccc(Cl)c4)ccc32)c1`: the Ki in [5] was 201 nM. In addition, in [6], the Ratio Ki came to 3.2.
The corresponding values for `CCN(Cc1ccc(F)cc1)C(=O)Cn1c2ccccc2c2ccccc21` are 694 nM and above 14.4.
In [5], `CN(C)C(=O)Cn1c2ccccc2c2ccccc21` returned a Ki above 10000 nM.
`CCN(Cc1ccccc1NC(C)=O)C(=O)Cn1c2ccccc2c2ccccc21` yielded a Ki in [5] of 243 nM. The Ratio Ki in test [6] was above 41.2.
The matching figures for `COc1cccc(CN(C)C(=O)Cn2c3ccccc3c3cc(-c4ccc(Cl)cc4)ccc32)c1`: 3550 nM and 0.5.
In turn, `CCN(Cc1cccc(NC(C)=O)c1)C(=O)Cn1c2ccccc2c2ccccc21` yielded a Ki in test [5] above 10000 nM.
In turn, `CCN(Cc1ccccc1OC)C(=O)Cn1c2ccccc2c2ccccc21` came in with a Ki in test [5] of 1530 nM. Besides, the Ratio Ki in test [6] amounted to 1.
As to `CCN(Cc1cccc(F)c1)C(=O)Cn1c2ccccc2c2ccccc21`, the affinity in test [5], expressed as Ki, was 563 nM. The Ratio Ki in test [6] is above 17.8.
As for `CCN(Cc1ccccn1)C(=O)Cn1c2ccccc2c2ccccc21`, the inhibitory constant (Ki) in test [5] is above 10000 nM.
Still for that read-out and setting: with `CCN(Cc1ccc(C(F)(F)F)cc1)C(=O)Cn1c2ccccc2c2ccccc21` the figure was above 10000 nM.
On to `CN(Cc1ccccc1)C(=O)Cn1c2ccccc2c2ccccc21`, for which the inhibition result in test [1], in [2], in [3] and in [4] was “inactive” each time. For the same compound, in [5], the Ki is 53 nM. For the same compound, the Ratio Ki in test [6] turned out to be 2.5.
With `COc1cccc(CN(C)C(=O)Cn2c3ccccc3c3cc(-c4ccccc4)ccc32)c1`, the inhibition entry in [1], in [2], in test [3] and in test [4] was “inactive” throughout. The outcome in [7] and in test [8] was Active. Also, in test [5], affinity was put at a Ki of 231 nM. The Ratio Ki in test [6] came out at 0.9.
`CCN(Cc1ccc(NC(C)=O)cc1)C(=O)Cn1c2ccccc2c2ccccc21`: in test [5], the Ki is above 10000 nM.
Regarding `CCN(Cc1cccc(OC)c1)C(=O)Cn1c2ccccc2c2cc(-c3ccccc3)ccc21`, the inhibition result in test [1] is “Active”. Further, the inhibition entry in [2], in test [3] and in test [4] was “inactive” in each case. For the same compound, the affinity in test [5] corresponds to a Ki of 385 nM. In [6], the Ratio Ki is 1.1.
As to `O=C(Cn1c2ccccc2c2ccccc21)NCc1ccccc1`, in test [5], the Ki was above 10000 nM.
For the compound `CCN(Cc1cccc(OC)c1)C(=O)Cn1c2ccccc2c2cc(-c3ccc(OC)cc3)ccc21`, the Ki in test [5] came out at 447 nM. Further, in test [6], the Ratio Ki was 0.8.
On to `CCN(CC)C(=O)Cn1c2ccccc2c2ccccc21`, for which the Ratio Ki in test [6] amounted to 5.9.
As for `CCN(Cc1cccc(C(F)(F)F)c1)C(=O)Cn1c2ccccc2c2ccccc21`, the Ki in test [5] is above 10000 nM.
With `CCN(Cc1cccc(OC)c1)C(=O)Cn1c2ccccc2c2cc(Br)ccc21`, the inhibition entry in test [1], in test [2], in test [3] and in [4] was “inactive” throughout. Further, the affinity in [5], expressed as Ki, was 469 nM. For the same compound, the Ratio Ki in test [6] was 1.
`CCN(Cc1ccccc1F)C(=O)Cn1c2ccccc2c2ccccc21` had a Ki in test [5] of 184 nM. Further, the Ratio Ki in test [6] is 17.
Regarding `CC[C@@H](C)N(C)C(=O)c1cc2ccccc2c(-c2ccccc2Cl)n1`, the inhibition came out at 81% in test [1], 83% in test [2], 65% in test [3] and 68% in test [4]. In addition, the outcome in test [9] was Active.
On to `CCN(Cc1ccc(OC)cc1)C(=O)Cn1c2ccccc2c2ccccc21`, for which affinity in test [5] was put at a Ki of 4740 nM. The Ratio Ki in test [6] was above 2.1.
`CCN(Cc1ccccc1C(F)(F)F)C(=O)Cn1c2ccccc2c2ccccc21` displayed a Ki in test [5] above 10000 nM.
On to `COc1cccc(CN(C)C(=O)Cn2c3ccccc3c3cc(-c4ccccc4Cl)ccc32)c1`, for which the inhibition result in test [3] and in [4] was “inactive” in each case. For the same compound, the affinity in test [5] corresponds to a Ki of 231 nM. For the same compound, in [6], the Ratio Ki was 0.9.
In the case of `CCN(Cc1cccc(OC)c1)C(=O)Cn1c2ccccc2c2ccccc21`, the inhibition entry in [1], in [2], in test [3] and in [4] was “inactive” in each case. The Ki came to 277 nM in [10], 96.1 nM in [5] and 217 nM in test [11]. Also, in test [9], the outcome was inactive. Moreover, the values for the Ratio Ki in test [6] and in test [12] were 1 and 1.2, respectively.
`CCN(Cc1ccncc1)C(=O)Cn1c2ccccc2c2ccccc21` returned a Ki in test [5] above 10000 nM.
The same measure, in the same setting: the value for `CCN(Cc1cccnc1)C(=O)Cn1c2ccccc2c2ccccc21` was above 10000 nM; that for `COc1cccc(CN(C)C(=O)Cn2c3ccccc3c3cc(Br)ccc32)c1` was above 10000 nM.
Take `COc1ccc(-c2ccc3c(c2)c2ccccc2n3CC(=O)N(C)Cc2cccc(OC)c2)cc1`: the inhibition entry in test [1], in [2], in test [3] and in [4] was “inactive” in each case. The Ki in test [10] came out at 23.2 nM; in [5] it was 6.6 nM; in [11] it was 3.2 nM. For the same compound, the Ratio Ki in test [13] is 3.4; in test [6], 3.8; in test [12], 7.3; in [14], 1.1. Besides, the result in test [9] was inactive.
